Assay results of several laboratories.
Each line is one published result; the experiments were not run side by side.
CDK11B: Cyclin-dependent kinase 11B (CDK11B, Homo sapiens, UniProt P21127)
ALOX5: Polyunsaturated fatty acid 5-lipoxygenase (ALOX5, Homo sapiens, UniProt P09917)

Compound	target	assay	setting	quantity	result
Cc1nn(C)cc1-c1nc2c(N3CCN(Cc4ccc(Cl)cc4)CC3)c(Cl)cnc2[nH]1	CDK11B	binding, competition with immobilised ligand	1 µM	remaining binding	100%
N#Cc1ccc(NCCNCC(=O)N2N=CCC2C#N)nc1 (stereo not drawn)	Dipeptidyl peptidase 8 (Homo sapiens, UniProt Q6V1X1)	enzyme activity, inhibitor	10 µM	inhibition	15%
COc1cc(Nc2ncc(F)c(Nc3ccc4c(n3)NC(=O)C(C)(C)O4)n2)cc(OC)c1OC	Mitogen-activated protein kinase kinase kinase 4 (MAP3K4, Homo sapiens, UniProt Q9Y6R4)	binding, competition with immobilised ligand	10 µM	inhibition	71%
C[C@H](C(=O)N[C@H]1COc2ccccc2[C@@H]1S(C)(=O)=O)c1ccc(F)cc1	ALOX5	enzyme activity, inhibitor	10 µM	inhibition	13%
CCN(CC)CCCC[C@H](NC(=O)[C@H](CC(C)C)NC(=O)[C@H](C)NC(=O)[C@H](Cc1ccccc1)NC(=O)c1ccc(C(C)(C)C)cc1)C(=O)N[C@@H](CO)C(=O)OC	Bromodomain-containing protein 4, BD2 (BRD4, Homo sapiens, UniProt O60885)	thermal stability, DSF	25 µM	ΔTm	0.2 °C
C#Cc1n[nH]c2c(-c3cn(C(C)c4ccccn4)c(=O)[nH]c3=O)cc(F)cc12 (stereo not drawn)	Protein kinase C alpha type (PRKCA, Homo sapiens, UniProt P17252)	enzyme activity, inhibitor	1 µM	inhibition	9.8%
c1ccc(C(NCCNC(c2ccccc2)c2ccccc2)c2ccccc2)cc1	ALOX5	enzyme activity, inhibitor	10 µM	inhibition	99%
Nc1ncc(-c2nc(N3CCOCC3)nc(N3CCOCC3)n2)c(C(F)F)n1	Serine/threonine-protein kinase ICK (CILK1, Homo sapiens, UniProt Q9UPZ9)	binding, competition with immobilised ligand	10 µM	remaining binding	72%
COc1ncccc1-c1cnn2ccc(N3CCN(C(=O)OC(C)C)CC3)nc12	CDK11B	binding, competition with immobilised ligand	1 µM	remaining binding	89%
